One experiment has as its system Echinochloa crus-galli. The experiment can be described thus: Herbicidal activity against Echinochloa crus-galli (barnyard grass) assessed as growth inhibition at 150 g ai/ha using post-emergence protocol under greenhouse conditions measured 15 days after compound treatment. Type of experiment: functional. Conditions: 360 h, read-out: GI. In outline: (§1)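 Grass weeds were grown in pots in the greenhouse and sprayed post-emergence at the 1-leaf stage. The spray was formulation concentrate diluted in water. Soil was clay, pH 6.5, 1.6% organic matter, 37.3% clay particles, CEC 12.1 mol/kg. The g.ai/ha rate was active ingredient over pot surface area. Controls were untreated and DMF-treated seedlings.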

The test system of a further experiment is Setaria viridis. The experiment can be described thus: Herbicidal activity against Setaria viridis assessed as growth inhibition at 150 g ai/ha using post-emergence protocol under greenhouse conditions measured 15 days after compound treatment. Type of experiment: functional. The note with it: 360 h, read-out: GI. In outline:
as §1

A further experiment has as its system Eclipta prostrata. Description: Herbicidal activity against Eclipta prostrata assessed as growth inhibition at 150 g ai/ha using post-emergence protocol under greenhouse conditions measured 15 days after compound treatment. In kind it is functional. Conditions: 360 h, read-out: GI. In outline: (§2)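 Post-emergence greenhouse spray on pot-grown broadleaf weeds at the 2-leaf stage. Formulation concentrates were diluted with water. Soil was clay, pH 6.5, 1.6% organic matter, 37.3% clay particles, CEC 12.1 mol/kg. The rate was total active ingredient divided by pot surface area. Untreated seedlings and DMF-treated seedlings served as controls.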

In another experiment the test system is Amaranthus retroflexus. The experiment can be described thus: Herbicidal activity against Amaranthus retroflexus assessed as growth inhibition at 150 g ai/ha using post-emergence protocol under greenhouse conditions measured 15 days after compound treatment. Type of experiment: functional. The note with it: 360 h, read-out: GI. In outline: as §2
For a further experiment, the system named is Chenopodium album. Description: Herbicidal activity against Chenopodium album assessed as growth inhibition at 150 g ai/ha using post-emergence protocol under greenhouse conditions measured 15 days after compound treatment. Conditions: 360 h, read-out: GI. In kind it is functional. In outline: as §2
For experiment [1], the target named is T1, Protoporphyrinogen oxidase (Homo sapiens, UniProt P50336).
T1 sequence (P50336 whole entry): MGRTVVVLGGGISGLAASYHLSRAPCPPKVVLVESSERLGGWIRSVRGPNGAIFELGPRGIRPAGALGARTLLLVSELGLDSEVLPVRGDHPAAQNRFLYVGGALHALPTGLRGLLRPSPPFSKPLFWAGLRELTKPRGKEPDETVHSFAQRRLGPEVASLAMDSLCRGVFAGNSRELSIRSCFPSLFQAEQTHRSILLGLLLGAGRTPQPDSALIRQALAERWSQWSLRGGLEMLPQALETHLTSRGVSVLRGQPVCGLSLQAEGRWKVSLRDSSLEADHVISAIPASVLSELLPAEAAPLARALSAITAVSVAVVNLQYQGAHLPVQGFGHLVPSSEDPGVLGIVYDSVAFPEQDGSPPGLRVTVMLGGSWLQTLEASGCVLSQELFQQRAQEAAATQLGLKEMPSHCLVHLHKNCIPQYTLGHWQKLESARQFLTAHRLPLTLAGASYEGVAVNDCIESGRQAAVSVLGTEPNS
The experiment can be described thus: Inhibition of Homo sapiens (human) protoporphyrinogen oxidase.

The next experiment deals with Brassica juncea. Description: Herbicidal activity against Brassica juncea assessed as growth inhibition at 150 g ai/ha using post-emergence protocol under greenhouse conditions measured 15 days after compound treatment. Type of experiment: functional. Conditions: 360 h, read-out: GI. In outline:
as §2

Another experiment relates to Digitaria sanguinalis. Description: Herbicidal activity against Digitaria sanguinalis (hairy crabgrass) assessed as growth inhibition at 150 g ai/ha using post-emergence protocol under greenhouse conditions measured 15 days after compound treatment. Conditions: 360 h, read-out: GI. In kind it is functional. In outline: as §1

On to `O=C1C2=C(CCCC2)C(O)N1c1cc(OCc2cccc(Cl)c2)c(Cl)cc1F` (stereo not given), for which the inhibition of growth at 150 g/ha in the experiment on Echinochloa crus-galli was below 50%; with Setaria viridis, below 50%; with Eclipta prostrata, 50%; with Amaranthus retroflexus it was 50%; in the experiment with Chenopodium album, 50%; in the experiment on Brassica juncea, 50%. Besides, the inhibition of growth at 150 g/ha with Digitaria sanguinalis was below 50%. Also, the Ki in experiment [1] (read-out: Ki) was determined as 0.53 µM.
Turning to `O=C1C2CCCCC2C(O)N1c1cc(OC2CCCC2)c(Cl)cc1F` (stereo not given), the inhibition of growth at 150 g/ha in the experiment with Echinochloa crus-galli, with Setaria viridis, in the experiment with Eclipta prostrata, in the experiment on Amaranthus retroflexus, in the experiment with Chenopodium album and in the experiment on Brassica juncea was below 50% each time. Further, the inhibition of growth at 150 g/ha in the experiment with Digitaria sanguinalis is below 50%. In addition, in experiment [1] (read-out: Ki), the Ki came out at 24.6 µM.
`C=CCOC1C2=C(CCCC2)C(=O)N1c1cc(O)c(Br)cc1F` (stereo not given): the inhibition of growth at 150 g/ha with Echinochloa crus-galli is 50%; with Setaria viridis it was below 50%; in the experiment with Eclipta prostrata, 50%; with Amaranthus retroflexus, 50%; in the experiment with Chenopodium album, 50%; in the experiment with Brassica juncea, below 50%. In addition, the inhibition of growth at 150 g/ha with Digitaria sanguinalis came to 50%. Further, the Ki in experiment [1] (read-out: Ki) came to 41.4 µM.
For the compound `CCOC(=O)COc1cc(N2C(=O)C3CCCCC3C2=O)c(F)cc1Cl` (stereo not given), the inhibition of growth at 150 g/ha in the experiment with Echinochloa crus-galli, in the experiment with Setaria viridis, with Eclipta prostrata, in the experiment on Amaranthus retroflexus, in the experiment on Chenopodium album and in the experiment with Brassica juncea was below 50% throughout. Moreover, the inhibition of growth at 150 g/ha with Digitaria sanguinalis is below 50%. In experiment [1] (read-out: Ki), the Ki worked out at 15.2 µM.
On to `CCCOc1cc(N2CC3=C(CCCC3)C2=O)c(Cl)cc1Cl`, for which the inhibition of growth at 150 g/ha was below 50% with Echinochloa crus-galli; below 50% in the experiment with Setaria viridis; below 50% in the experiment on Eclipta prostrata; above 80% in the experiment on Amaranthus retroflexus; below 50% in the experiment on Chenopodium album; below 50% with Brassica juncea. Besides, the inhibition of growth at 150 g/ha in the experiment with Digitaria sanguinalis is below 50%. Besides, in experiment [1] (read-out: Ki), the Ki came out at 0.3 µM.
As to `C=CCOc1cc(N2CC3=C(CCCC3)C2=O)c(F)cc1Cl`, the inhibition of growth at 150 g/ha in the experiment on Echinochloa crus-galli is above 80%; in the experiment on Setaria viridis it was above 80%; with Eclipta prostrata, 100%; in the experiment with Amaranthus retroflexus, 100%; with Chenopodium album it was 100%; in the experiment on Brassica juncea, above 80%. Also, the inhibition of growth at 150 g/ha with Digitaria sanguinalis was above 80%. Moreover, the Ki in experiment [1] (read-out: Ki) worked out at 0.12 µM.
For the compound `CC(C)Oc1cc(N2CC3=C(CCCC3)C2=O)c(F)cc1Cl`, the inhibition of growth at 150 g/ha is below 50% in the experiment on Echinochloa crus-galli; 50% with Setaria viridis; above 80% in the experiment on Eclipta prostrata; 100% in the experiment with Amaranthus retroflexus; above 80% in the experiment on Chenopodium album; above 80% in the experiment on Brassica juncea. The inhibition of growth at 150 g/ha in the experiment on Digitaria sanguinalis was below 50%. Moreover, the Ki in experiment [1] (read-out: Ki) came out at 0.69 µM.
For `COc1cc(N2C(=O)C3=C(CCCC3)C2OC)c(F)cc1Cl` (stereo not given), the inhibition of growth at 150 g/ha is 50% with Echinochloa crus-galli; 50% in the experiment on Setaria viridis; 50% with Eclipta prostrata; above 80% in the experiment on Amaranthus retroflexus; above 80% in the experiment with Chenopodium album; 50% in the experiment on Brassica juncea. Also, the inhibition of growth at 150 g/ha with Digitaria sanguinalis amounted to 50%. Further, the Ki in experiment [1] (read-out: Ki) is 4.49 µM.
Consider `C=CCOC1C2=C(CCCC2)C(=O)N1c1cc(OCC)c(Cl)cc1F` (stereo not given), for which the inhibition of growth at 150 g/ha in the experiment on Echinochloa crus-galli was 50%; in the experiment on Setaria viridis, 50%; in the experiment on Eclipta prostrata it was 100%; with Amaranthus retroflexus, 100%; in the experiment on Chenopodium album it was 100%; in the experiment on Brassica juncea it was 50%. Also, in the experiment on Digitaria sanguinalis, the inhibition of growth at 150 g/ha worked out at 50%. Further, in experiment [1] (read-out: Ki), the Ki is 7.02 µM.
With `CCOC(=O)C(C)Oc1cc(N2C(=O)C3CCCCC3C2=O)c(F)cc1Cl` (stereo not given), the inhibition of growth at 150 g/ha was below 50% with Echinochloa crus-galli; below 50% in the experiment with Setaria viridis; above 80% in the experiment on Eclipta prostrata; 100% in the experiment with Amaranthus retroflexus; 50% in the experiment with Chenopodium album; 50% in the experiment on Brassica juncea. The inhibition of growth at 150 g/ha with Digitaria sanguinalis was below 50%. Moreover, the Ki in experiment [1] (read-out: Ki) was determined as 3.3 µM.
With `COC1C2=C(CCCC2)C(=O)N1c1cc(OCc2cccc(Cl)c2)c(Cl)cc1F` (stereo not given), the inhibition of growth at 150 g/ha in the experiment on Echinochloa crus-galli was 50%; with Setaria viridis it was below 50%; with Eclipta prostrata, 50%; in the experiment with Amaranthus retroflexus, 50%; with Chenopodium album, 50%; in the experiment with Brassica juncea, 50%. Also, the inhibition of growth at 150 g/ha with Digitaria sanguinalis was below 50%. Moreover, the Ki in experiment [1] (read-out: Ki) is 1.03 µM.
Take `C#CCOc1cc(N2C(=O)C3CCCCC3C2O)c(F)cc1Cl` (stereo not given): the inhibition of growth at 150 g/ha with Echinochloa crus-galli, with Setaria viridis, with Eclipta prostrata, in the experiment on Amaranthus retroflexus, in the experiment on Chenopodium album and with Brassica juncea was below 50% throughout. Moreover, the inhibition of growth at 150 g/ha in the experiment with Digitaria sanguinalis was below 50%. Further, the Ki in experiment [1] (read-out: Ki) came to 63.6 µM.
In the case of `COc1cc(N2C(=O)C3CCCCC3C2=O)c(F)cc1Cl` (stereo not given), the inhibition of growth at 150 g/ha is 50% in the experiment with Echinochloa crus-galli; 50% in the experiment with Setaria viridis; 50% in the experiment with Eclipta prostrata; 100% with Amaranthus retroflexus; below 50% in the experiment on Chenopodium album; 50% in the experiment with Brassica juncea. For the same compound, the inhibition of growth at 150 g/ha in the experiment on Digitaria sanguinalis was found to be 50%. Moreover, the Ki in experiment [1] (read-out: Ki) is 8.22 µM.
With `CCOc1cc(N2CC3=C(CCCC3)C2=O)c(Cl)cc1Cl`, the inhibition of growth at 150 g/ha in the experiment with Echinochloa crus-galli was below 50%; in the experiment on Setaria viridis, below 50%; in the experiment with Eclipta prostrata it was 50%; in the experiment on Amaranthus retroflexus it was 50%; in the experiment with Chenopodium album, 50%; with Brassica juncea, below 50%. The inhibition of growth at 150 g/ha with Digitaria sanguinalis is below 50%. In addition, the Ki in experiment [1] (read-out: Ki) is 0.67 µM.
As to `O=C1C2=C(CCCC2)C(O)N1c1cc(O)c(Br)cc1F` (stereo not given), the inhibition of growth at 150 g/ha in the experiment with Echinochloa crus-galli was below 50%; in the experiment with Setaria viridis, below 50%; with Eclipta prostrata, 50%; in the experiment on Amaranthus retroflexus it was 50%; in the experiment with Chenopodium album, 50%; in the experiment with Brassica juncea it was below 50%. Also, in the experiment on Digitaria sanguinalis, the inhibition of growth at 150 g/ha was 50%. Besides, in experiment [1] (read-out: Ki), the Ki worked out at 19.3 µM.
As to `C=CCOc1cc(N2C(=O)C3CCCCC3C2O)c(F)cc1Cl` (stereo not given), the inhibition of growth at 150 g/ha with Echinochloa crus-galli, in the experiment on Setaria viridis, in the experiment with Eclipta prostrata, with Amaranthus retroflexus, in the experiment with Chenopodium album and in the experiment on Brassica juncea was below 50% throughout. In the experiment on Digitaria sanguinalis, the inhibition of growth at 150 g/ha was below 50%. Besides, the figures for the Ki in experiment [1] (read-out: Ki) and in experiment [1] (read-out: pKi (converted)) were 44.8 µM and 45.7 µM, respectively.
For `O=C1C2=C(CCCC2)C(O)N1c1cc(OCc2cccc(F)c2)c(Cl)cc1F` (stereo not given), the inhibition of growth at 150 g/ha in the experiment with Echinochloa crus-galli was below 50%; in the experiment with Setaria viridis it was below 50%; in the experiment with Eclipta prostrata, 50%; with Amaranthus retroflexus, above 80%; in the experiment on Chenopodium album it was 50%; in the experiment with Brassica juncea it was 50%. In addition, the inhibition of growth at 150 g/ha with Digitaria sanguinalis is 50%. The Ki in experiment [1] (read-out: Ki) was 0.78 µM.
For the compound `Cc1nn(-c2cc(NS(C)(=O)=O)c(Cl)cc2Cl)c(=O)n1C(F)F` [SULFENTRAZONE], the inhibition of growth at 150 g/ha was below 50% with Echinochloa crus-galli; above 80% in the experiment with Setaria viridis; 100% in the experiment with Eclipta prostrata; 100% with Amaranthus retroflexus; 100% in the experiment with Chenopodium album; 100% in the experiment with Brassica juncea. The inhibition of growth at 150 g/ha with Digitaria sanguinalis was below 50%.
`O=C1NC(=O)c2cc(Cl)ccc21` [4-CHLORO-PHTHALIMIDE]: the Ki in experiment [1] (read-out: Ki) stood at 87.9 µM.
